Measured values from ChEMBL document CHEMBL1127572, “Hypoxia-selective antitumor agents. 9. Structure-activity relationships for hypoxia-selective cytotoxicity among analogues of 5-[N,N-bis(2-chloroethyl)amino]-2,4-dinitrobenzamide” (J Med Chem, 1994).
≈ marks a conversion by molar mass, not a printed value.

Key:
[1] = Ratio of the cytotoxicities against drug induced aerobic Walker cells and chinese hamster ovary fibroblast line AA8; assay type: functional
Procedure, shortened: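 IC50 in AA8 divided by IC50 in Walker 256 (WS) cells. Walker cells were seeded at 225 cells/0.15 mL with continuous aerobic drug exposure over 4 days, read by MTT. Ratios are interexperiment means.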

UV4 [2] = experiment: The ratio of the cytotoxicities against UV4 cell line in the air and N2 was measured using clonogenic assay; assay type: functional, Cricetulus griseus
Procedure, shortened: (§1)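 UV4 cells (10^6/mL, stirred 10 mL suspensions) were gassed with 5% CO2 in air or in N2 after 60 min pre-equilibration, with clonogenic survival sampled over time. Concentrations giving similar kill rates under each gas were chosen. Ratio = CT10(air)/CT10(N2). Mean ± SEM of separate experiments.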

[3] = Solubility (alpha-MEM culture medium, containing 5% fetal calf serum); assay type: physicochemical; details: alpha-MEM culture medium with 5% fetal calf serum; read-out: S
Procedure, shortened: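 Solubility (mM) in α-MEM with 5% fetal calf serum, measured at ambient temperature by UV spectroscopy.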

UV4 [4] = experiment: Tested for the product of drug concentration and exposure time required to reduce UV4 cell survival to 10% under hypoxic condition by clonogenic assay
CHO-AA8 = experiment: Aerobic cytotoxicity was assessed in a growth inhibition assay using log phase cultures of the chinese hamster ovary fibroblast line AA8; assay type: functional, cell-based
Procedure, shortened: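 AA8 Chinese hamster ovary cells seeded at 200 cells/well, grown 24 h, then exposed 18 h to five 2-fold serial dilutions in duplicate. Drug washed out, cells grown a further 78 h, density read by methylene blue staining. IC50 = concentration giving 50% growth inhibition versus controls. Values are means ± SEM.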

[5] = Tested for hypersensitivity factor which is the ratio of cytotoxicities against aerobic UV4 cells and chinese hamster ovary fibroblast line AA8
[6] = The ratio of the cytotoxicities against UV4 cell line in the air and N2 was measured using clonogenic assay.; assay type: functional; procedure, shortened: as §1

Row | Structure (SMILES) | IC50 ratio [1] | CT10 ratio (UV4 [2]) | solubility [3] | CT10 (UV4 [4]) | IC50 (CHO-AA8; Cricetulus griseus, CHO-AA8) | IC50 ratio [5] | IC50 (CHO-AA8; cho-aa8) | CT10 ratio [6]
1 | NC(=O)c1cc(N(CCI)CCI)c([N+](=O)[O-])cc1[N+](=O)[O-] | 5.2 | 42 | 35 µM (≈ 18.7 µg/mL) | 4.4 µM·h | 34 µM | 2.6 | – | –
2 | NC(=O)c1cc(N(CCBr)CCBr)c([N+](=O)[O-])cc1[N+](=O)[O-] | 3.1 | 20 | 42 µM (≈ 18.5 µg/mL) | 8 µM·h | 57 µM | 7.5 | – | –
3 | O=C(NCC(O)CO)c1cc(N(CCCl)CCCl)c([N+](=O)[O-])cc1[N+](=O)[O-] (stereo not given) | 1.6 | 8.6 | 7400 µM (≈ 3150 µg/mL) | 465 µM·h | 1930 µM | 4.4 | – | –
4 | NC(=O)c1cc(N(CCCl)CCCl)c([N+](=O)[O-])cc1[N+](=O)[O-] | 4.1 | 58 | 190 µM (≈ 66.7 µg/mL) | 95 µM·h | – | 6.8 | 470 µM | –
5 | CS(=O)(=O)OCCN(CCOS(C)(=O)=O)c1cc(C(N)=O)c([N+](=O)[O-])cc1[N+](=O)[O-] | >3 | 17 | 530 µM (≈ 249 µg/mL) | 70 µM·h | – | >4 | – | –
6 | O=C(c1cc(N(CCCl)CCCl)c([N+](=O)[O-])cc1[N+](=O)[O-])N1CCOCC1 | 4.1 | 1.3 | 30 µM (≈ 12.6 µg/mL) | 125 µM·h | 240 µM | 23 | – | –
7 | O=C(O)CCNC(=O)c1cc(N(CCCl)CCCl)c([N+](=O)[O-])cc1[N+](=O)[O-] | 1.5 | 2.3 | 11000 µM (≈ 4660 µg/mL) | 12000 µM·h | 6100 µM | 1.1 | – | –
8 | CS(=O)(=O)OCCN(CCCl)c1cc(C(N)=O)c([N+](=O)[O-])cc1[N+](=O)[O-] | 6 | – | 840 µM (≈ 345 µg/mL) | 48 µM·h | 945 µM | 13 | – | 60
9 | C[N+](C)([O-])CCNC(=O)c1cc(N(CCCl)CCCl)c([N+](=O)[O-])cc1[N+](=O)[O-] | 2.3 | 8 | > 42000 µM | 4500 µM·h | 7290 µM | 1.7 | – | –
10 | NC(=S)c1cc(N(CCCl)CCCl)c([N+](=O)[O-])cc1[N+](=O)[O-] | >1 | >3 | 38 µM (≈ 14 µg/mL) | 19 µM·h | > 25 µM | >2 | – | –
11 | CS(=O)(=O)NS(=O)(=O)c1cc(N(CCCl)CCCl)c([N+](=O)[O-])cc1[N+](=O)[O-] | 1.5 | 5.2 | 32000 µM (≈ 14900 µg/mL) | 980 µM·h | 466 µM | 1 | – | –
12 | CN(C)CCNC(=O)c1cc(N(CCCl)CCCl)c([N+](=O)[O-])cc1[N+](=O)[O-] | 5.6 | 60 | 35000 µM (≈ 14800 µg/mL) | 21 µM·h | 220 µM | 3.9 | – | –
13 | O=C(NCCO)c1cc(N(CCCl)CCCl)c([N+](=O)[O-])cc1[N+](=O)[O-] | – | – | 100 µM (≈ 39.5 µg/mL) | – | > 100 µM | – | – | –
14 | N#Cc1cc(N(CCCl)CCCl)c([N+](=O)[O-])cc1[N+](=O)[O-] | 3.2 | 8.5 | 120 µM (≈ 40 µg/mL) | 10 µM·h | 24 µM | 6.8 | – | –
15 | NC(=O)c1cc(NCCCl)c([N+](=O)[O-])cc1[N+](=O)[O-] | 380 | – | – | – | 748 µM | 1.4 | – | –
16 | O=C(NCCN1CCOCC1)c1cc(N(CCCl)CCCl)c([N+](=O)[O-])cc1[N+](=O)[O-] | 3.7 | 45 | 4700 µM (≈ 2180 µg/mL) | 83 µM·h | 920 µM | 3 | – | –
17 | CCN(CCCl)c1cc(C(N)=O)c([N+](=O)[O-])cc1[N+](=O)[O-] | >1 | – | 160 µM (≈ 50.7 µg/mL) | > 300 µM·h | > 97 µM | – | – | –
18 | NS(=O)(=O)c1cc(N(CCCl)CCCl)c([N+](=O)[O-])cc1[N+](=O)[O-] | 1.7 | 2.1 | 160 µM (≈ 62 µg/mL) | 5.7 µM·h | 2 µM | 1.5 | – | –
19 | CNC(=O)c1cc(N(CCCl)CCCl)c([N+](=O)[O-])cc1[N+](=O)[O-] | – | – | 200 µM (≈ 73 µg/mL) | > 360 µM·h | > 100 µM | – | – | –
20 | CN(C)C(=O)c1cc(N(CCCl)CCCl)c([N+](=O)[O-])cc1[N+](=O)[O-] | <0.3 | >20 | 130 µM (≈ 49.3 µg/mL) | 250 µM·h | 310 µM | 1.4 | – | –
21 | O=C(O)c1cc(N(CCCl)CCCl)c([N+](=O)[O-])cc1[N+](=O)[O-] | 4.7 | – | 18000 µM (≈ 6340 µg/mL) | 19000 µM·h | 10600 µM | 1.4 | – | >1.2
22 | O=C(c1cc(N2CC2)c([N+](=O)[O-])cc1[N+](=O)[O-])N1CCOCC1 | 800 | 1.7 | – | 30 µM·h | 694 µM | 330 | – | –
23 | CCN(CCCl)c1cc(C(=O)NCCN(C)C)c([N+](=O)[O-])cc1[N+](=O)[O-] | 5 | 3.5 | > 38000 µM | 390 µM·h | 570 µM | 1.9 | – | –
24 | NC(=O)c1cc(N2CC2)c([N+](=O)[O-])cc1[N+](=O)[O-] [TRETAZICAR] | 37000 | 3.6 | 7900 µM (≈ 1990 µg/mL) | 225 µM·h | 563 µM | 50 | – | –
